Test results taken from ChEMBL document CHEMBL1127365, “Self-immolative prodrugs: candidates for antibody-directed enzyme prodrug therapy in conjunction with a nitroreductase enzyme” (J Med Chem, 1994).

Legend:
[1] = system: V79; assay: (§1) Tested for the effect of enzyme activation on the cytotoxicity at 10 uM when incubated with chinese hamster V79 cells in presence of NADH; type: functional; conditions: Cricetulus griseus, read-out: Survival
How it was run: (§2)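 Chinese hamster V79 cells (2 × 10^5/mL) in PBS were exposed to the test agent plus NADH (500 μM), without enzyme, for 2 h at 37 °C. Cells were then harvested and assayed for colony-forming ability, reported as % survival. The supernatant was assayed by HPLC for remaining prodrug.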

[2] = system: V79; assay: (§3) Tested for the effect of enzyme activation on the cytotoxicity at 10 uM when incubated with chinese hamster V79 cells; type: functional; conditions: Cricetulus griseus, read-out: Survival
How it was run: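 Chinese hamster V79 cells (2 × 10^5/mL) in PBS were exposed to the test agent alone, without NADH or NR, for 2 h at 37 °C. Cells were then harvested and assayed for colony-forming ability, reported as % survival. The supernatant was checked by HPLC for remaining prodrug.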

[3] = system: V79; assay: as §1; type: functional, Cricetulus griseus; how it was run: as §2
[4] = system: V79; assay: (§4) Tested for the effect of enzyme activation on the cytotoxicity at 10 uM when incubated with chinese hamster V79 cells in presence of NADH and nitroreductase enzyme.; type: functional, Cricetulus griseus
How it was run: as §2, with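 “with” for “plus”, “μM) and E. coli B nitroreductase (10 μg/mL)” for “μM), without enzyme,”, “prodrug, giving % prodrug reduction.” for “prodrug.”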

[5] = system: V79; assay: as §4; type: functional; conditions: Cricetulus griseus, read-out: Survival
How it was run: as §2, with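 “with” for “plus”, “μM) and E. coli B nitroreductase (10 μg/mL)” for “μM), without enzyme,”, “prodrug, giving % prodrug reduction.” for “prodrug.”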

[6] = system: V79; assay: as §3; type: functional, Cricetulus griseus
[7] = system: Mus musculus; assay: In vivo toxicity in mouse at dose 100 mg/kg when administered intraperitoneally on day 3; type: organism-based; parameters: dose 100 mg/kg, route intraperitoneal; conditions: ip
How it was run: (§5)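 Balb C mice (20-25 g), groups of 3, single ip injection in arachis oil; doses 1, 5, 10 or 100 mg/kg. Untreated and arachis-oil-only groups served as controls. Mice were fed rodent diet and water ad libitum. Body weight was recorded as % of day 0 on days 2, 3, 7 and 9, and deaths were noted.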

[8] = system: Mus musculus; assay: In vivo toxicity in mouse at dose 10 mg/kg when administered intraperitoneally on day 3; type: organism-based; parameters: dose 10 mg/kg, route intraperitoneal; conditions: ip; how it was run: as §5
[9] = system: Mus musculus; assay: In vivo toxicity in mouse at dose 1 mg/kg when administered intraperitoneally on day 2; type: organism-based; parameters: dose 1 mg/kg, route intraperitoneal; conditions: ip; how it was run: as §5
[10] = system: Mus musculus; assay: In vivo toxicity in mouse at dose 100 mg/kg when administered intraperitoneally on day 7; type: organism-based; parameters: dose 100 mg/kg, route intraperitoneal; conditions: ip; how it was run: as §5
[11] = system: Mus musculus; assay: In vivo toxicity in mouse at dose 100 mg/kg when administered intraperitoneally on day 9; type: organism-based; parameters: dose 100 mg/kg, route intraperitoneal; conditions: ip; how it was run: as §5
[12] = system: Mus musculus; assay: In vivo toxicity in mouse at dose 100 mg/kg when administered intraperitoneally on day 2; type: organism-based; parameters: dose 100 mg/kg, route intraperitoneal; conditions: ip; how it was run: as §5
[13] = system: Mus musculus; assay: In vivo toxicity in mouse at dose 1 mg/kg when administered intraperitoneally on day 9; type: organism-based; parameters: dose 1 mg/kg, route intraperitoneal; conditions: ip; how it was run: as §5
[14] = system: Mus musculus; assay: In vivo toxicity in mouse at dose 10 mg/kg when administered intraperitoneally on day 9; type: organism-based; parameters: dose 10 mg/kg, route intraperitoneal; conditions: ip; how it was run: as §5
[15] = system: Mus musculus; assay: In vivo toxicity in mouse at dose 1 mg/kg when administered intraperitoneally on day 7; type: organism-based; parameters: dose 1 mg/kg, route intraperitoneal; conditions: ip; how it was run: as §5
[16] = system: Mus musculus; assay: In vivo toxicity in mouse at dose 10 mg/kg when administered intraperitoneally on day 7; type: organism-based; parameters: dose 10 mg/kg, route intraperitoneal; conditions: ip; how it was run: as §5
[17] = system: Mus musculus; assay: In vivo toxicity in mouse at dose 10 mg/kg when administered intraperitoneally on day 2; type: organism-based; parameters: dose 10 mg/kg, route intraperitoneal; conditions: ip; how it was run: as §5
[18] = system: Mus musculus; assay: In vivo toxicity in mouse at dose 1 mg/kg when administered intraperitoneally on day 3; type: organism-based; parameters: dose 1 mg/kg, route intraperitoneal; conditions: ip; how it was run: as §5
[19] = system: V79; assay: (§6) Tested for the effect of enzyme activation on the cytotoxicity at 50 uM when incubated with chinese hamster V79 cells in presence of NADH and nitroreductase enzyme.; type: functional; conditions: Cricetulus griseus, read-out: Survival
How it was run: as §2, with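 “with” for “plus”, “μM) and E. coli B nitroreductase (10 μg/mL)” for “μM), without enzyme,”, “prodrug, giving % prodrug reduction.” for “prodrug.”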

[20] = system: V79; assay: (§7) Tested for the effect of enzyme activation on the cytotoxicity at 50 uM when incubated with chinese hamster V79 cells in presence of NADH; type: functional; conditions: Cricetulus griseus, read-out: Survival; how it was run: as §2
[21] = system: V79; assay: (§8) Tested for the effect of enzyme activation on the cytotoxicity at 50 uM when incubated with chinese hamster V79 cells; type: functional; conditions: Cricetulus griseus, read-out: Survival
[22] = system: V79; assay: as §6; type: functional, Cricetulus griseus
How it was run: as §2, with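 “with” for “plus”, “μM) and E. coli B nitroreductase (10 μg/mL)” for “μM), without enzyme,”, “prodrug, giving % prodrug reduction.” for “prodrug.”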

[23] = system: V79; assay: as §8; type: functional, Cricetulus griseus
[24] = system: V79; assay: as §7; type: functional, Cricetulus griseus; how it was run: as §2
[25] = system: Mus musculus; assay: Tested in vivo toxicity in mouse at dose 1 mg/kg when administered intraperitoneally on day 3; type: organism-based; parameters: dose 1 mg/kg, route intraperitoneal; conditions: ip
How it was run: (§9)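 Balb C mice (20-25 g), groups of 3, fed rodent diet and water ad libitum. Single ip injection in arachis oil at 1, 5, 10 or 100 mg/kg. Untreated and arachis-oil-only groups served as controls. Body weight recorded as % of day 0 on days 2, 3, 7 and 9.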

[26] = system: Mus musculus; assay: Tested in vivo toxicity in mouse at dose 1 mg/kg when administered intraperitoneally on day 2; type: organism-based; parameters: dose 1 mg/kg, route intraperitoneal; conditions: ip; how it was run: as §9
[27] = system: Mus musculus; assay: Tested in vivo toxicity in mouse at dose 1 mg/kg when administered intraperitoneally on day 9; type: organism-based; parameters: dose 1 mg/kg, route intraperitoneal; conditions: ip; how it was run: as §9
[28] = system: Mus musculus; assay: Tested in vivo toxicity in mouse at dose 1 mg/kg when administered intraperitoneally on day 7; type: organism-based; parameters: dose 1 mg/kg, route intraperitoneal; conditions: ip; how it was run: as §9
[29] = system: V79; assay: (§10) Tested for the effect of enzyme activation on the cytotoxicity at 1 uM when incubated with chinese hamster V79 cells in presence of NADH and nitroreductase enzyme.; type: functional, Cricetulus griseus
How it was run: as §2, with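 “with” for “plus”, “μM) and E. coli B nitroreductase (10 μg/mL)” for “μM), without enzyme,”, “prodrug, giving % prodrug reduction.” for “prodrug.”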

[30] = system: V79; assay: (§11) Tested for the effect of enzyme activation on the cytotoxicity at 1 uM when incubated with chinese hamster V79 cells in presence of NADH; type: functional, Cricetulus griseus; how it was run: as §2
[31] = system: V79; assay: (§12) Tested for the effect of enzyme activation on the cytotoxicity at 1 uM when incubated with chinese hamster V79 cells; type: functional, Cricetulus griseus
[32] = system: V79; assay: as §11; type: functional; conditions: Cricetulus griseus, read-out: Survival; how it was run: as §2
[33] = system: V79; assay: as §10; type: functional; conditions: Cricetulus griseus, read-out: Survival
How it was run: as §2, with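 “with” for “plus”, “μM) and E. coli B nitroreductase (10 μg/mL)” for “μM), without enzyme,”, “prodrug, giving % prodrug reduction.” for “prodrug.”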

[34] = system: V79; assay: as §12; type: functional; conditions: Cricetulus griseus, read-out: Survival
[35] = system: V79; assay: as §11; type: functional, Cricetulus griseus; remark: listed apart in the source

With `O=C(OCc1ccc([N+](=O)[O-])cc1)Oc1ccc(N(CCCl)CCCl)cc1` the viability at 10 µM [1] was 45.8%, the viability at 10 µM [2] was 56.4% and the Prodrug reduction [3] was 0%. The Prodrug reduction [4] was 86%, the viability at 10 µM [5] was 43.3% and the Prodrug reduction [6] was 0%.
Compound `Cc1c2oc3c(C)ccc(C(=O)N[C@@H]4C(=O)N[C@H](C(C)C)C(=O)N5CCC[C@H]5C(=O)N(C)CC(=O)N(C)[C@@H](C(C)C)C(=O)O[C@@H]4C)c3nc-2c(C(=O)N[C@@H]2C(=O)N[C@H](C(C)C)C(=O)N3CCC[C@H]3C(=O)N(C)CC(=O)N(C)[C@@H](C(C)C)C(=O)O[C@@H]2C)c(NC(=O)OCc2ccc([N+](=O)[O-])cc2)c1=O` [listing 1 of 2 here] has a Weight [7] of 95.6%, a Weight [8] of 105% and a Weight [9] of 102%. It also gave a Weight [10] of 95%, a Weight [11] of 96% and a Weight [12] of 96.4%. For the same compound, the Weight [13] was 103%, the Weight [14] was 110% and the Weight [15] was 101%. For the same compound, the Weight [16] was 108%, the Weight [17] was 109% and the Weight [18] was 101%.
For `O=C(Nc1ccc(N(CCCl)CCCl)cc1)OCc1ccc([N+](=O)[O-])cc1`, the viability at 50 µM [19] was < 0.001%, the viability at 50 µM [20] was 34.1% and the viability at 50 µM [21] was 27.1%. The Prodrug reduction [22] was 30%, the Prodrug reduction [23] was 0% and the Prodrug reduction [24] was 0%.
Compound `Cc1c2oc3c(C)ccc(C(=O)N[C@@H]4C(=O)N[C@H](C(C)C)C(=O)N5CCC[C@H]5C(=O)N(C)CC(=O)N(C)[C@@H](C(C)C)C(=O)O[C@@H]4C)c3nc-2c(C(=O)N[C@@H]2C(=O)N[C@H](C(C)C)C(=O)N3CCC[C@H]3C(=O)N(C)CC(=O)N(C)[C@@H](C(C)C)C(=O)O[C@@H]2C)c(N)c1=O` (stereo in doubt) [DACTINOMYCIN] has a Weight [25] of 95%, a Weight [26] of 98.6% and a Weight [27] of 103%. It also gave a Weight [28] of 101.6%.
Compound `Cc1c2oc3c(C)ccc(C(=O)N[C@@H]4C(=O)N[C@H](C(C)C)C(=O)N5CCC[C@H]5C(=O)N(C)CC(=O)N(C)[C@@H](C(C)C)C(=O)O[C@@H]4C)c3nc-2c(C(=O)N[C@@H]2C(=O)N[C@H](C(C)C)C(=O)N3CCC[C@H]3C(=O)N(C)CC(=O)N(C)[C@@H](C(C)C)C(=O)O[C@@H]2C)c(NC(=O)OCc2ccc([N+](=O)[O-])cc2)c1=O` [listing 2 of 2 here] has a Prodrug reduction [29] of 90.5%, a viability at 10 µM [1] of 44.6% and a Prodrug reduction [30] of 0%. For the same compound, the viability at 10 µM [2] was 39.3%, the Prodrug reduction [31] was 0% and the Prodrug reduction [3] was 0%. For the same compound, the viability at 1 µM [32] was 102%, the Prodrug reduction [4] was 93% and the viability at 10 µM [5] was < 0.001%. It also gave a viability at 1 µM [33] of 27.4%, a viability at 1 µM [34] of 98.3% and a Prodrug reduction [6] of 0%.
Compound `COC12C(COC(N)=O)C3=C(C(O)=C(C)C(=N)C3=O)N1CC1C2N1C(=O)OCc1ccc([N+](=O)[O-])cc1` (stereo unspecified) has a Prodrug reduction [29] of 91%, a Prodrug reduction [31] of 0% and a viability at 1 µM [32] of 70.8%. For the same compound, the Prodrug reduction [35] was 0%, the viability at 1 µM [33] was 25.4% and the viability at 1 µM [34] was 76.7%.
